The record followed here is ChEMBL document CHEMBL1143004, “Structure-activity relationship among purpurinimides and bacteriopurpurinimides: trifluoromethyl substituent enhanced the photosensitizing efficacy” (J Med Chem, 2007).

The nature of data set [1]: Ratio of drug level in tumor to skin of C3H mouse bearing RIF tumors after 24 hrs by IRS. The following applies: in vivo. The class given is ADME. Summed up:
(§1)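 In vivo reflectance spectroscopy in female C3H/RIF or BALB/c/colon-26 mice. Baseline spectrum recorded via fiber bundles on tumor plus overlying skin and on normal skin. Drug 2.5–5.0 µmol/kg i.v. by tail vein, then spectra recorded up to 2 days. Post- to pre-injection spectral ratio compared in tumor versus skin. n = 3.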

Data set [2] in a line: Photosensitizing efficacy in C3H mouse bearing RIF tumors measured as tumor free at 0.7 umol/kg and light dose 135 J/cm2 after 90 days. In kind it is functional. Summed up: (§2)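 Female C3H mice given s.c. RIF cells (3 × 10⁵) or female BALB/c mice given colon-26 cells (1 × 10⁶), both on right posterior shoulder. Drug in 1% Tween 80/HBSS given i.v. the day before light, hair depilated. At 24 h p.i., restrained unanaesthetized mice (10/group) got a 1 cm² argon-pumped dye laser spot, 135 J/cm² at 75 mW/cm². Tumor volume L·W²/2; cure = no palpable tumor.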

In another data set the test system is Colon 26. Nature of the data set: Photosensitizing efficacy in Balb/C mouse implanted with colon26 tumors measured as tumor free at 0.7 umol/kg and light dose 135 J/cm2 after 90 days. In kind it is functional. The gist of the method: as §2
The nature of data set [3]: Ratio of drug level in tumor to skin of Balb/C mouse implanted with colon26 tumor after 24 hrs by IRS. The conditions noted are these: in vivo. The class given is ADME. The gist of the method:
as §1

The next data set relates to RIF. Nature of the data set: Photosensitizing efficacy in RIF cells after 48 hrs by MTT assay in presence of light. In kind it is functional, cell-based. The gist of the method:
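RIF cells, 5 × 10³/well, seeded in α-MEM with 10% FCS. Next day drug added at 1.25–20 µM (formulated in 1% Tween 80/5% dextrose, diluted in medium), 24 h dark at 37 °C. Medium replaced, then 708 nm (purpurinimides) or 791 nm (bacteriopurpurinimides) at 3.2 mW/cm², 0.5–20 J/cm². After 48 h dark, MTT 4 h, DMSO, A560. Survival relative to dark and light controls; four wells per point, SD from three experiments.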
A general note: Tetrazolium dyes change colour on reduction, which living cells bring about.

Data set [4] in a line: Photosensitizing efficacy in C3H mouse bearing RIF tumors measured as tumor free at 0.4 umol/kg and light dose 135 J/cm2 after 60 days. In kind it is functional. The gist of the method:
as §2

The structures appear in SMILES notation.

Take `CCC1=C(C)c2cc3[nH]c(cc4nc(c5c6[nH]c(cc1n2)c(C)c6C(=O)N(Cc1cc(C(F)(F)F)cc(C(F)(F)F)c1)C5=O)[C@@H](CCC(=O)OC)[C@@H]4C)c(C)c3C(C)OC` (stereo partly drawn): the Ratio in data set [1] was 2.48.
For the molecule `CC[C@@H]1c2cc3[nH]c4c(c5nc(cc6[nH]c(cc(n2)[C@H]1C)c(C(C)OC)c6C)[C@@H](C)[C@@H]5CCC(=O)OC)C(=O)N(Cc1cc(C(F)(F)F)cc(C(F)(F)F)c1)C(=O)c4c3C` (stereo partly drawn), in data set [1], the Ratio was determined as 1.91.
Turning to `CCCCOC(C)c1c(C)c2cc3nc(c4c5[nH]c(cc6nc(cc1[nH]2)C(C)=C6CC)c(C)c5C(=O)N(Cc1cc(C(F)(F)F)cc(C(F)(F)F)c1)C4=O)[C@@H](CCC(=O)Nc1ccc(CC(CN(CCN(CC(=O)O)CC(=O)O)CC(=O)O)N(CC(=O)O)CC(=O)O)cc1)[C@@H]3C` (stereo partly drawn), the Activity (in data set [2]; in the data set with Colon 26) was 70% in each case. Moreover, the values for the Ratio in data set [1] and in data set [3] were 3.68 and 5.06, respectively.
Regarding `CCCCOC(C)c1c(C)c2cc3nc(c4c5[nH]c(cc6nc(cc1[nH]2)[C@@H](C)[C@@H]6CC)c(C)c5C(=O)N(Cc1cc(C(F)(F)F)cc(C(F)(F)F)c1)C4=O)[C@@H](CCC(=O)OC)[C@@H]3C` (stereo partly drawn), in data set [1], the Ratio stood at 5.3.
The same measure, in the same setting: the value for `CCCCCCCOC(C)c1c(C)c2cc3nc(c4c5[nH]c(cc6nc(cc1[nH]2)C(C)=C6CC)c(C)c5C(=O)N(Cc1cc(C(F)(F)F)cc(C(F)(F)F)c1)C4=O)[C@@H](CCC(=O)OC)[C@@H]3C` (stereo partly drawn) was 1.97.
In the case of `CCCCOC(C)c1c(C)c2cc3nc(c4c5[nH]c(cc6nc(cc1[nH]2)C(C)=C6CC)c(C)c5C(=O)N(Cc1cc(C(F)(F)F)cc(C(F)(F)F)c1)C4=O)[C@@H](CCC(=O)OC)[C@@H]3C` (stereo partly drawn), the Activity in data set [2] was 30%; with Colon 26, 30%; in the data set with RIF, “Dose-dependent effect”. The Ratio in data set [1] is 4.76; in data set [3] it was 3.38.
On to `CCCCCCCCCCCCOC(C)c1c(C)c2cc3nc(c4c5[nH]c(cc6nc(cc1[nH]2)[C@@H](C)[C@@H]6CC)c(C)c5C(=O)N(Cc1cc(C(F)(F)F)cc(C(F)(F)F)c1)C4=O)[C@@H](CCC(=O)OC)[C@@H]3C` (stereo partly drawn), for which the Ratio in data set [1] was found to be 8.89. In addition, the Activity in data set [4] is 60%.
Take `CCCCCCCOC(C)c1c(C)c2cc3nc(c4c5[nH]c(cc6nc(cc1[nH]2)[C@@H](C)[C@@H]6CC)c(C)c5C(=O)N(Cc1cc(C(F)(F)F)cc(C(F)(F)F)c1)C4=O)[C@@H](CCC(=O)OC)[C@@H]3C` (stereo partly drawn): the Ratio in data set [1] is recorded as 6.87.
Take `CCCCCCCCCCCCOC(C)c1c(C)c2cc3nc(c4c5[nH]c(cc6nc(cc1[nH]2)C(C)=C6CC)c(C)c5C(=O)N(Cc1cc(C(F)(F)F)cc(C(F)(F)F)c1)C4=O)[C@@H](CCC(=O)OC)[C@@H]3C` (stereo partly drawn): in data set [1], the Ratio amounted to 1.82. Further, the Activity in data set [4] came out at 50%.
